Paper PMC7442708 (SLAS discovery : advancing life sciences R & D, 2020)

Tests used:
[1] = tested on: KOPT-K1 cells; settings: compared to JURKAT; cited from earlier work
[2] = tested on: HES1 and HEY1; settings: cited from earlier work
[3] = tested on: HPB-ALL cells; assay: cell proliferation, cellular ATP; assay type: cell-based; settings: 96 hours; compared to JURKAT
How it was run: (§1)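 HPB-ALL and TALL-1 cells (DSMZ), grown in RPMI 1640 with 15% FBS. Exposed to varying amounts of test compound for 96 h, a longer exposure chosen because these lines divide more slowly. Metabolically active cells measured as cellular ATP by CellTiter-Glo luminescence. Proliferation expressed relative to DMSO control; mean ± SEM, N = 3.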

[4] = target: RBPJ occupancy (RBPJ-DNA interactions in cells) (Homo sapiens, UniProt Q06330); assay: anti-RBPJ ChIP-qPCR in NICD-transfected HEK293T cells; assay type: cell-based; settings: 2.5 μM, 24 hours
How it was run: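 HEK293T cells (DMEM, 10% FBS) co-transfected with Flag-NICD and 4xRBPJ-firefly luciferase. About 4 million cells were fixed and sonicated on ice (12 cycles, 30 s on/90 s off, 40% amplitude). ChIP used polyclonal anti-RBPJ (FC31, 1:100) with protein A-agarose. SYBR green qPCR; mean ± SEM, N = 3.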

[5] = tested on: DND-41 cells; assay: cell proliferation, cellular ATP; assay type: cell-based; settings: 36 hours
How it was run: (§2)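 Cells kept in RPMI 1640 with 15% FBS (CCRF-CEM, DND-41) and exposed to test compound for 36 h. Cellular ATP was measured by CellTiter-Glo luminescence as an index of metabolically active cells. Proliferation is expressed relative to DMSO control; mean ± SEM, N = 3.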

[6] = tested on: JURKAT cells; assay: cell proliferation, cellular ATP; assay type: cell-based; settings: 36 hours; compared to CCRF-CEM, DND-41 and CUTLL1
How it was run: (§3)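 T-ALL cell lines exposed to test compound for 36 h; MOLT-4 grown in RPMI 1640 with 15% FBS. Cellular ATP measured by CellTiter-Glo luminescence as an index of metabolically active cells. Proliferation expressed relative to DMSO control; mean ± SEM, N = 3.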

[7] = tested on: Notch target genes HEY1 and HES1; assay: RT-qPCR of endogenous gene expression in NICD-transfected HEK293T cells; assay type: cell-based; settings: 2.5 μM, 24 hours; normalized to beta actin
How it was run: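 Total RNA extracted with TRIzol; cDNA reverse-transcribed from 1 μg RNA. Transcripts quantified by SYBR-based real-time PCR, normalized to beta-actin, and analyzed by the ΔΔCt method.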

[8] = tested on: CCRF-CEM cells; assay: cell proliferation, cellular ATP; assay type: cell-based; settings: 36 hours
How it was run: as §2

[9] = target: RBPJ occupancy (RBPJ-DNA interactions in cells) (Mus musculus, UniProt P31266); assay: anti-RBPJ ChIP-qPCR in F9 cells; assay type: cell-based, murine; settings: 2.5 μM, 24 hours
How it was run: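 Murine F9 cells, grown in DMEM with 10% FBS, exposed to 2.5 µM test compound for 24 h. About 4 million cells fixed; chromatin sonicated on ice for 12 cycles (30 s on/90 s off, 40% amplitude). ChIP with polyclonal anti-RBPJ (1:100) and protein A-agarose in 500 μL. Enriched DNA quantified by SYBR green real-time PCR; Actin B serves as negative region. Mean ± SEM, N = 3.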

[10] = tested on: CUTLL1 cells; assay: cell proliferation, cellular ATP; assay type: cell-based; settings: 36 hours
[11] = tested on: MOLT4 cells; assay: cell proliferation, cellular ATP; assay type: cell-based; settings: 36 hours
How it was run: as §3

[12] = tested on: TALL-1 cells; assay: cell proliferation, cellular ATP; assay type: cell-based; settings: 96 hours; compared to JURKAT
How it was run: as §1

[13] = tested on: Notch-dependent transcription; assay: dual luciferase reporter assay; assay type: cell-based; settings: TK-Renilla luciferase control reporter (Table S1)
[14] = tested on: patient-derived xenograft models; settings: cited from earlier work
[15] = site occupied in part through CTCF

Chain of RBPJ occupancy (RBPJ-DNA interactions in cells) (Mus musculus, UniProt P31266) (P31266 whole entry): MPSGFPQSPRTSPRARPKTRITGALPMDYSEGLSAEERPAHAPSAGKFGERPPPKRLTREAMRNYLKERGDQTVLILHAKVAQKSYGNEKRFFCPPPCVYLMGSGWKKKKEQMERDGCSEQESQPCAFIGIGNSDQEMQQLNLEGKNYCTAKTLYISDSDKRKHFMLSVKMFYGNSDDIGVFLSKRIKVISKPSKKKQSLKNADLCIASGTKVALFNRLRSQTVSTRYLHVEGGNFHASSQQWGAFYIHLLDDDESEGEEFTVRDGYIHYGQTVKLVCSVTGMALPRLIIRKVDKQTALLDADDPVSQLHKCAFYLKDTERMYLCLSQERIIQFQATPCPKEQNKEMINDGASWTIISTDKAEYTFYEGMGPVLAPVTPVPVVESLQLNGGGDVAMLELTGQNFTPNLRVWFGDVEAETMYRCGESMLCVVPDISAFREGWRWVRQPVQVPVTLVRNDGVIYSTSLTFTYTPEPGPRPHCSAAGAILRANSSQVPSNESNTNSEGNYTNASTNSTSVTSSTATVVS
Chain of RBPJ occupancy (RBPJ-DNA interactions in cells) (Homo sapiens, UniProt Q06330) (Q06330 whole entry): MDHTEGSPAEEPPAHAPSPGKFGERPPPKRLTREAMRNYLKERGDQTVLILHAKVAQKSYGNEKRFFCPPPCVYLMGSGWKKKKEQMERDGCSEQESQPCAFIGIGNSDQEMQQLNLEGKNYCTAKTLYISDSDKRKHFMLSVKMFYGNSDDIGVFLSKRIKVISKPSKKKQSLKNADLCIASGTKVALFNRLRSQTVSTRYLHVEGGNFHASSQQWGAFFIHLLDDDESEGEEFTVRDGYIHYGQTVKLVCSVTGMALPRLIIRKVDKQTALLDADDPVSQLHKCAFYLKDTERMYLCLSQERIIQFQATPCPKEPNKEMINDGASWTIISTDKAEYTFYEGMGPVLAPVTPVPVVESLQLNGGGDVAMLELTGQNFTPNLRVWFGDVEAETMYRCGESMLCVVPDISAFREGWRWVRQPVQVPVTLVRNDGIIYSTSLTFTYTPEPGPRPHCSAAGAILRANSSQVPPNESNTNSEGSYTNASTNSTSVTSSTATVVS

SMILES: Cn1nccc1-c1ccc(C(N)=O)c(Oc2ccccc2F)c1 [RIN1]
- sensitivity of Notch-addicted KOPT-K1 cells [1]: as sensitive to RIN1 than Notch-independent JURKAT cells
- expression of the classic Notch targets HES1 and HEY1 [2]: increases the expression

SMILES: C[C@H](NC(=O)Cc1cc(F)cc(F)c1)C(=O)N[C@H](C(=O)OC(C)(C)C)c1ccccc1 [DAPT]
- expression of the classic Notch targets HES1 and HEY1 [2]: decreases the expression

SMILES: CC(=O)OC[C@H]1O[C@@H]([S-])[C@H](OC(C)=O)[C@@H](OC(C)=O)[C@@H]1OC(C)=O.CCP(CC)CC.[Au+] [auranofin, Auranofin]
- proliferation (cellular ATP) [3]: decreased the proliferation
- RBPJ occupancy at the endogenous HES1 promoter [4]: decreased RBPJ occupancy at these sites significantly
- RBPJ occupancy at the endogenous HEY1 promoter [4]: decreased RBPJ occupancy at these sites significantly
- sensitivity of proliferation (cellular ATP) [5]: significantly more sensitive to auranofin than JURKAT
- sensitivity of proliferation (cellular ATP) [6]: most resistant
- expression of HES1 [7]: significantly decreased
- expression of HEY1 [7]: significantly decreased
- expression of Notch-independent TCERG1 [7]: remained unchanged
- sensitivity of proliferation (cellular ATP) [8]: significantly more sensitive to auranofin than MOLT-4
- RBPJ occupancy at the HES1 promoter ([9]; direct RBPJ binding site): decreased RBPJ occupancy
- RBPJ occupancy at the ZFP334 promoter ([9]; direct RBPJ binding site): decreased RBPJ occupancy
- RBPJ occupancy at NANOG [9, 15]: not effectively disrupted
- RBPJ occupancy at NAPRT1 [9, 15]: not effectively disrupted
- sensitivity of proliferation (cellular ATP) [10]: significantly more sensitive to auranofin than JURKAT
- sensitivity of proliferation (cellular ATP) [11]: more sensitive to auranofin than JURKAT
- proliferation (cellular ATP) [12]: decreased the proliferation
- transcription from the TK promoter [13]: decreases transcription from the TK promoter

SMILES: CCOC(=O)COc1ccc(/C=C2\SC(=S)NC2=O)cc1OC [IMR-1]
- tumor growth [14]: impairs tumor growth
